Measurements as given in ChEMBL document CHEMBL3259555, “Aromatic diacylhydrazine derivatives as a new class of polo-like kinase 1 (PLK1) inhibitors” (Eur J Med Chem, 2014).

Assays:
[1] = Cytotoxicity against macrophage (unknown origin) assessed as reduction in cell viability after 24 hrs by MTT assay; format: cell-based; conditions: macrophages (unknown origin)
In short: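 Macrophages plated at 5×10⁵ cells per well with a range of compound concentrations and incubated 24 h at 37 °C, 5% CO₂. MTT (4 mg/mL stock) added for the final 4 h, plate centrifuged, supernatant removed, DMSO added, absorbance read at 570 nm. Triplicate wells per concentration, assay repeated three times; CC50 (50% viability reduction) given as mean ± SD.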

cells = conditions: Homo sapiens, Cancer cell lines, 48 h

Molecule Cc1cccc(/C=C/C(=O)NNC(=O)c2ccc3c(c2)OCCO3)c1 has a CC50 at 24 h [1] of 281 µM and an IC50 (cells) of 2.89 µM.
O=C(/C=C/c1ccccc1F)NNC(=O)c1ccc2c(c1)OCCO2 gave a CC50 at 24 h [1] of 302 µM and an IC50 (cells) of 4.51 µM.
For O=C(/C=C/c1cccc([N+](=O)[O-])c1)NNC(=O)c1ccc2c(c1)OCCO2, the CC50 at 24 h [1] was 323 µM and the IC50 (cells) was 1.56 µM.
With O=C(/C=C/c1ccc(Cl)cc1)NNC(=O)c1ccc2c(c1)OCCO2 the CC50 at 24 h [1] was 309 µM and the IC50 (cells) was 1.13 µM.
Molecule O=C(/C=C/c1cccc(F)c1)NNC(=O)c1ccc2c(c1)OCCO2 has a CC50 at 24 h [1] of 221 µM and an IC50 (cells) of 4.11 µM.
For O=C(/C=C/c1ccccc1Cl)NNC(=O)c1ccc2c(c1)OCCO2, the CC50 at 24 h [1] was 285 µM and the IC50 (cells) was 4.88 µM.
In the case of O=C(/C=C/c1cccc(Cl)c1)NNC(=O)c1ccc2c(c1)OCCO2, the CC50 at 24 h [1] is reported as 391 µM and the IC50 (cells) is reported as 3.56 µM.
O=C(/C=C/c1ccccc1[N+](=O)[O-])NNC(=O)c1ccc2c(c1)OCCO2 gave a CC50 at 24 h [1] of 257 µM and an IC50 (cells) of 0.89 µM.
Molecule Cc1ccccc1/C=C/C(=O)NNC(=O)c1ccc2c(c1)OCCO2 has a CC50 at 24 h [1] of 268 µM and an IC50 (cells) of 7.71 µM.
In the case of COc1cccc(/C=C/C(=O)NNC(=O)c2ccc3c(c2)OCCO3)c1, the CC50 at 24 h [1] is reported as 398 µM and the IC50 (cells) is reported as 0.17 µM.
Work on O=C(/C=C/c1ccc(F)cc1)NNC(=O)c1ccc2c(c1)OCCO2 yielded a CC50 at 24 h [1] of 319 µM and an IC50 (cells) of 0.99 µM.
O=C(/C=C/c1ccc([N+](=O)[O-])cc1)NNC(=O)c1ccc2c(c1)OCCO2 gave a CC50 at 24 h [1] of 295 µM and an IC50 (cells) of 0.61 µM.
Molecule O=C(/C=C/c1ccccc1Br)NNC(=O)c1ccc2c(c1)OCCO2 has a CC50 at 24 h [1] of 315 µM and an IC50 (cells) of 2.11 µM.
Work on O=C(/C=C/c1ccc(Br)cc1)NNC(=O)c1ccc2c(c1)OCCO2 yielded a CC50 at 24 h [1] of 259 µM and an IC50 (cells) of 2.33 µM.
In the case of COc1ccccc1/C=C/C(=O)NNC(=O)c1ccc2c(c1)OCCO2, the CC50 at 24 h [1] is reported as 312 µM and the IC50 (cells) is reported as 8.06 µM.
O=C(/C=C/c1ccccc1)NNC(=O)c1ccc2c(c1)OCCO2 gave a CC50 at 24 h [1] of 312 µM and an IC50 (cells) of 0.55 µM.
In the case of O=C(/C=C/c1cccc(Br)c1)NNC(=O)c1ccc2c(c1)OCCO2, the CC50 at 24 h [1] is reported as 351 µM and the IC50 (cells) is reported as 3.33 µM.
In the case of Cc1ccc(/C=C/C(=O)NNC(=O)c2ccc3c(c2)OCCO3)cc1, the CC50 at 24 h [1] is reported as 332 µM and the IC50 (cells) is reported as 1.05 µM.
In the case of COc1ccc(/C=C/C(=O)NNC(=O)c2ccc3c(c2)OCCO3)cc1, the CC50 at 24 h [1] is reported as 319 µM and the IC50 (cells) is reported as 0.93 µM.
